Data taken from ChEMBL document CHEMBL4396897, “Potent 5-Cyano-6-phenyl-pyrimidin-Based Derivatives Targeting DCN1-UBE2M Interaction” (J Med Chem, 2019).
Active and inactive are the calls of the source. The calls are words filed in the database; no cut-off is given here.

Columns and labels:
[1] = test system: NCI-H1975; assay: Induction of apoptosis in human NCI-NCI-H1975 cells assessed as necrotic cells at 5 uM after 48 hrs by Annexin V-FITC/propidium iodide staining based flow cytometry (reference value: 0.94%); assay type: functional
[2] = test system: PC-9; assay: Induction of apoptosis in human PC9 cells assessed as late apoptotic cells at 5 uM after 48 hrs by Annexin V-FITC/propidium iodide staining based flow cytometry (reference value: 1.57%); assay type: functional
[3] = test system: A549; assay: Induction of apoptosis in human A549 cells assessed as viable cells at 2.5 uM after 48 hrs by Annexin V-FITC/propidium iodide staining based flow cytometry (reference value: 92.9%); assay type: functional; settings: A549, 48 h, read-out: Activity
[4] = test system: NCI-H1975; assay: Inhibition of colony formation in human […] cells after 7 days by crystal violet staining based microscopic analysis; assay type: functional, cell-based
Procedure, shortened: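 H1975, PC9 and A549 cells seeded at 1×10^3 cells per well and cultured overnight, then given fresh medium with compound at 0, 0.625, 1.25, 2.5, 5 or 10μM for 7 days. Cells fixed, stained with 0.1% crystal violet and imaged by microscopy; dye then dissolved and read on a plate reader. Three experiments; means ± SD.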

[5] = test system: NCI-H1975; assay: Induction of apoptosis in human NCI-NCI-H1975 cells assessed as necrotic cells at 10 uM after 48 hrs by Annexin V-FITC/propidium iodide staining based flow cytometry (reference value: 0.94%); assay type: functional
[6] = test system: KYSE-140; assay: Antiproliferative activity against human KYSE-140 after 72 hrs by MTT assay; assay type: functional, cell-based
Procedure, shortened: (§1)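 MTT viability assay: cells seeded at 2~5×10^3 per well, exposed to serial dilutions of compound for 72h, then MTT (5 mg/mL in PBS) added for 4h at 37°C. Formazan dissolved in DMSO and read at 490nm. IC50 reported as mean ± SD of three independent experiments.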

[7] = test system: A549; assay: Induction of apoptosis in human A549 cells assessed as necrotic cells at 10 uM after 48 hrs by Annexin V-FITC/propidium iodide staining based flow cytometry (reference value: 0.88%); assay type: functional
[8] = test system: ECa-109 cell line; assay: Antiproliferative activity against human EC109 after 72 hrs by MTT assay; assay type: functional, cell-based; procedure, shortened: as §1
[9] = test system: NCI-H1975; assay: Induction of apoptosis in human NCI-NCI-H1975 cells assessed as viable cells at 2.5 uM after 48 hrs by Annexin V-FITC/propidium iodide staining based flow cytometry (reference value: 96.1%); assay type: functional; settings: NCI-H1975, 48 h, read-out: Activity
[10] = test system: NCI-H1975; assay: Induction of apoptosis in human NCI-NCI-H1975 cells assessed as viable cells at 10 uM after 48 hrs by Annexin V-FITC/propidium iodide staining based flow cytometry (reference value: 96.1%); assay type: functional; settings: NCI-H1975, 48 h, read-out: Activity
[11] = test system: NCI-H1975; assay: Induction of apoptosis in human NCI-NCI-H1975 cells assessed as late apoptotic cells at 10 uM after 48 hrs by Annexin V-FITC/propidium iodide staining based flow cytometry (reference value: 0.46%); assay type: functional
[12] = target: T1, NEDD8-activating enzyme E1 catalytic subunit (Homo sapiens) (UniProt Q8TBC4); assay: Inhibition of NEDD8-activating enzyme E1C (unknown origin) assessed as effect on NEDD8/UBE2M complex formation up to 100 uM pre-incubated for 10 mins followed by Mg-ATP addition after 60 mins by SDS-PAGE analysis
T1 sequence (whole entry): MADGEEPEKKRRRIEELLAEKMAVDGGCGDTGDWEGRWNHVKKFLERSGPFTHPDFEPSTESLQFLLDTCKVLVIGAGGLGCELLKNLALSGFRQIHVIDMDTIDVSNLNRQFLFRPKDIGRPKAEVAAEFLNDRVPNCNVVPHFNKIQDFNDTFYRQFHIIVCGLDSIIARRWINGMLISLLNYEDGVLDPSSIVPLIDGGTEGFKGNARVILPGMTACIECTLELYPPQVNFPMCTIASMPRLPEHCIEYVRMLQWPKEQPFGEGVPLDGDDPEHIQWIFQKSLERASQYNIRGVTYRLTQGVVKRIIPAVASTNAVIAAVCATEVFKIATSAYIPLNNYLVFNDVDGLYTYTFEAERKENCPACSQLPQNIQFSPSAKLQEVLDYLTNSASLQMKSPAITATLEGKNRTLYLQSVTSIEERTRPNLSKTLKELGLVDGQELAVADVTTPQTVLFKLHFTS
Procedure, shortened: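 Cell-free NEDD8~UBE2M formation: NEDD8 E1 mixed with NEDD8, UBE2M and compound (10 and 20µM reference inhibitor, or 1, 10 and 100µM test compound) in reaction buffer, 10 min at room temperature. Started with Mg-ATP, incubated 60 min at 37°C, then 1mM DTT and non-reducing loading buffer added. Resolved on 12% SDS-PAGE.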

[13] = test system: PC-9; assay: Induction of apoptosis in human PC9 cells assessed as necrotic cells at 5 uM after 48 hrs by Annexin V-FITC/propidium iodide staining based flow cytometry (reference value: 1.34%); assay type: functional
Procedure, shortened: (§2)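 PC9 cells seeded in 6-well plates (1~2×10^6 cells/mL), incubated overnight, then exposed to 0, 2.5, 5 or 10µM compound for 48h. Harvested cells stained with Annexin-V-FITC/PI for 30 min and analysed by flow cytometry. Three individual experiments; means ± SD.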

[14] = test system: PC-9; assay: Induction of apoptosis in human PC9 cells assessed as early apoptotic cells at 10 uM after 48 hrs by Annexin V-FITC/propidium iodide staining based flow cytometry (reference value: 1.36%); assay type: functional; procedure, shortened: as §2
[15] = test system: PC-9; assay: Effect on NQO1 accumulation in human PC9 cells transfected with DCN1 siRNA3 by densitometric method; assay type: functional, cell-based
Procedure, shortened: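 H1975 or PC9 cells seeded in 6-well plates for 16-24h, transfected with DCN1 siRNA#3 by lipofection, with or without compound, and collected three days later. Western blot for Cullin3, DCN1, NRF2, HO-1 and NQO1, with densitometry normalized to GAPDH. Three individual experiments, means ± SD.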

[16] = test system: NCI-H1975; assay: Induction of apoptosis in human NCI-NCI-H1975 cells assessed as late apoptotic cells at 5 uM after 48 hrs by Annexin V-FITC/propidium iodide staining based flow cytometry (reference value: 0.46%); assay type: functional
[17] = target: T2, DCN1-like protein 5 (Homo sapiens, UniProt Q9BTE7); assay: Binding affinity to N-terminal GST tagged recombinant DCN5 (unknown origin) (47 to 237 residues) expressed in Escherichia coli BL21(DE3) assessed as reduction in DCN1/FAM-labelled N-terminal acetylated UBE2M (1 to 21 residues) protein-protein interaction after 30 mins by HTRF assay
T2 sequence (Q9BTE7 whole entry): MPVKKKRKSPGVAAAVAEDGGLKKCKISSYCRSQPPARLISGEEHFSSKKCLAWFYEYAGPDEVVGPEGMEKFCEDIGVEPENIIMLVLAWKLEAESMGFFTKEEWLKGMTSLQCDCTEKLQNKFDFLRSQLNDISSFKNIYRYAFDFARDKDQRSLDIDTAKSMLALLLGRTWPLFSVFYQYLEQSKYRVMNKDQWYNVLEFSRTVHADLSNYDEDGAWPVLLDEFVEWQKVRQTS
Procedure, shortened: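 HTRF competition: 5nM GST-tagged DCN (1-5) and 5nM AcUBE2M1-21-biotin peptide, with streptavidin-XL665 and anti-GST cryptate, in 100mM phosphate buffer pH 6.5 with 0.02% Tween-20. Cocktail pre-incubated 30min at room temperature, compound added, then 30min more. Excitation 320nm, emission 615/665nm. Ki from three independent repeats, mean ± SD.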

inhibition [12]: inactive
Ki [17]: 2140 nM
SMILES: C#CCSc1nc(Sc2nccs2)c(C#N)c(-c2ccc(C)cc2)n1
Activity [1]: 4.92%
Activity [2]: 22.7%
viability at 2.5 µM [3]: 82.2%
inhibition [4]: Dose-dependent effect
Activity [5]: 2.74%
Activity [6]: Active
Activity [7]: 0.72%
Activity [8]: Active
viability at 2.5 µM [9]: 80%
viability at 10 µM [10]: 17.1%
Activity [11]: 46.9%
Activity [13]: 5.29%
Activity [14]: 1.97%
Activity [15]: inactive
Activity [16]: 29%
